# Screens deposited in PubChem BioAssay by several laboratories.
# Shown are actives, neighbours in structure and some others; about 1.8% of the full set was active somewhere.
# APJ antagonist: antagonists of human APJ apelin receptor; P35414; inhibition, % at 20 µM; 330,000 tested, 0.32% active; CHO-K1 APJ beta-arrestin complementation, luminescence;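 active means inhibition above about 40% at 20 µM, limit read from the data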;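 further: cells challenged with 10 nM apelin-13 agonist together with compound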
# CXCR6 block: CXCR6 (human) receptor inhibition | O00574 | 360,000 tested, 0.36% active | inhibition, % at 20 µM | CHO-K1 PathHunter CXCR6 beta-arrestin, luminescence; in the data active means inhibition above about 34%, passing the limit was not always enough;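 further: antagonist mode with CXCL16 agonist at 10 nM final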
# B2AR ag: human beta-2 adrenergic receptor agonism by FAP. response, % (test concentration not listed). Am2.2-beta2AR cells, FAP receptor internalization, flow cytometry. 340,000 tested, 0.43% active. P07550;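 active means response above a set limit, near 3 SD of response in nonfluorescent compounds, cut at about 42% in these data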
# CCR6 antagonist: antagonists of human CCR6 receptor | P51684 | CHO-K1 CCR6 PathHunter beta-arrestin, luminescence, CCL20-stimulated | inhibition, % at 20 µM | 340,000 tested, 0.49% active | AID 493098;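 active means compounds whose inhibition of the agonist-driven luminescence signal at 20 µM reaches about 50%, limit read from the data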;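 further: cells stimulated with CCL20 at 14 nM final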
# Target sequence (P51684 whole entry, looked up): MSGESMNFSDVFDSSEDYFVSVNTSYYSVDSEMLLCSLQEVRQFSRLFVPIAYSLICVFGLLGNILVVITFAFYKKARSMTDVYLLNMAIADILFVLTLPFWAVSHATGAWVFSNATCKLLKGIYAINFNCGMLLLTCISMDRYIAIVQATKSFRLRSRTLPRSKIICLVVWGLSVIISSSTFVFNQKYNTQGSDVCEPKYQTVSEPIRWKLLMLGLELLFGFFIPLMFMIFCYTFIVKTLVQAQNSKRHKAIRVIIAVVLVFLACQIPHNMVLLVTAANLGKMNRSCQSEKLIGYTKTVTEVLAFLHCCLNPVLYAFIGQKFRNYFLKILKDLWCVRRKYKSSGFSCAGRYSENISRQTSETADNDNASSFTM
# EBI2 antag: antagonists of human EBI2 receptor; inhibition, % at 5 µM; EBI2 beta-arrestin recruitment, luminescence, 7a,25-OHC stimulated; 360,000 tested, 0.81% active; in the data active means inhibition above about 38%;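 further: enzyme fragment complementation signal reports receptor beta-arrestin coupling in cells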
# APJ ag: agonists of human APJ apelin receptor; CHO-K1 APJ PathHunter beta-arrestin, luminescence; 0% DMSO wells, 100% apelin; 330,000 tested, 0.11% active; AID 2520; P35414; activation, % at 20 µM;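 active means activation more than six SD over the plate average, tested at 20 µM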
#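 assay system = CHO-K1 APJ beta-arrestin complementation cell line | input = cell density 1000 per well | dosing = compound 20 µM once, DMSO 1% | timing = compound 90 min 25 °C, reagent 1 h | measured by = luminescence from split beta-galactosidase complementation, Galacton Star/Emerald II substrate | read-out basis = APJ agonist activity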
# APJ antag confirm: APJ receptor antagonism confirmation; inhibition, % at 20 µM; shares compounds with APJ antagonist; APJ beta-arrestin recruitment, luminescence, antagonist mode; 950 tested, 66% active; in the data active means inhibition above about 50%
# CXCR6 antag conf: CXCR6 antagonism confirmation, single concentration; shares compounds with CXCR6 block; CHO-K1 CXCR6 PathHunter beta-arrestin, luminescence; inhibition, % at 20 µM; 700 tested, 65% active; AID 602409;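 active means mean inhibition over four retests above 40%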;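 further: receptor stimulated with 10 nM CXCL16 agonist; beta-galactosidase fragment complementation upon beta-arrestin recruitment to receptor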
# Numbers stand for hits; 0 = inactive; - = no result given.
SMILES,APJ antagonist,CXCR6 block,B2AR ag,CCR6 antagonist,EBI2 antag,APJ ag,APJ antag confirm,CXCR6 antag conf
O=C(C#Cc1ccccc1)c1ccco1,58,69,82,70,0,0,74,83
CCc1nc2ccc(C(=O)NC3CCN(Cc4ccccc4)CC3)cn2c1N(C)Cc1ccc(N(C)C)cc1,-,0,-,-,0,-,-,-
OCC1(CO)COC(c2ccccc2)=N1,0,0,0,0,0,0,-,-
O=C(O)c1cccc(NC(=S)NC(=O)c2cncc(Br)c2)c1,43,58,0,0,0,0,81,0
C[C@H]1CN([C@@H](C)CO)C(=O)c2cccc(NC(=O)Nc3ccc(C(F)(F)F)cc3)c2O[C@@H]1CN(C)C(=O)Nc1ccc(F)cc1,0,0,0,0,0,0,-,-
Cc1nn(-c2ccccc2)c(Cl)c1C(=O)NCC1CCCO1 (configuration not stated),0,0,0,0,0,0,-,-
Cc1cccc(NC(=O)c2cc3c(=O)n4ccccc4nc3n(CC(C)C)c2=N)c1,0,0,0,0,0,0,-,-
CCS(=O)(=O)c1ncc(Cl)c(C(=O)Nc2ccc(S(=O)(=O)N3CCC(C)CC3)cc2)n1,71,83,0,92,49,0,98,93
COc1ccc(NC(=O)c2cccc(N3C(=O)C4C5CCC(C5)C4C3=O)c2)cc1 (configuration not stated),0,0,0,0,0,0,-,-
CC(=O)OCCCNc1cc(Sc2nc3ccccc3s2)c2nonc2c1[N+](=O)[O-],77,93,0,104,63,0,101,103
Cc1cc(/C=C2/C(=N)N3C(c4ccccc4)=CSC3=NC2=O)c(C)n1-c1ccc(Cl)cc1,-,0,0,0,0,-,-,-
O=C(NNc1ccc([N+](=O)[O-])cc1[N+](=O)[O-])c1ccco1,51,44,0,58,0,0,79,48
CCOc1ccc(-c2csc(/C(C#N)=C\c3ccc(O)c([N+](=O)[O-])c3)n2)cc1,50,39,0,55,0,0,61,0
COc1cc(/C=C/c2ccc3cccc(O)c3n2)cc(OC)c1OC,49,72,0,77,62,0,58,85
COc1cc(/C=C2\SC(=S)N(NC(C)=O)C2=O)ccc1OC(=O)c1ccco1,0,0,0,0,0,0,-,-
Cc1ccc(CNC(=O)c2ccc(N3CCC4(CC3)CC(c3ccccc3)=NO4)c(NC(=O)c3ccccc3)c2)cc1,0,0,0,0,0,0,-,-
CCCCCCCCN1C(=O)[C@H](CC(=O)N2CCCC2)C[C@@]2(C(=O)OCC)CCCC=C12,-,0,-,-,0,-,-,-
CCOC(=O)c1ccc(-c2ccc(N3C(c4cccc(OC)c4)=Cc4ccc(F)cc4C3CC(C)=O)cc2)cc1F (configuration not stated),-,0,-,-,0,-,-,-
Cc1ccc(-n2c(SCCN)nnc2-c2cccc(C)c2)cc1,42,44,0,60,0,0,70,49
O=C(NC1CCCC1)C(C1CC1)n1c(-c2ccncc2)nc2ccccc21 (configuration not stated),-,-,-,-,0,-,-,-
CC1CCC2(CC1)NC(=O)N(CC(=O)NCc1ccc(Cl)cc1)C2=O (configuration not stated),0,0,0,0,0,0,-,-
O=c1cc(CSc2ccc(Cl)cc2)nc(-c2ccccn2)[nH]1,51,54,0,79,48,0,70,68
O=C(Nc1nc(-c2ccccn2)cs1)Nc1ccc(F)cc1F,41,65,0,67,0,0,65,79
CC(=O)NS(=O)(=O)c1ccc(Nc2ccc([N+](=O)[O-])c3nonc23)cc1,45,51,0,55,0,0,101,47
O=C(Cn1cccc1C(=O)c1ccccc1)NCCCN1CCc2ccccc2C1,0,0,0,0,0,0,-,-
COc1cc(/C=C2/C(=N)N3C(c4ccccc4)=CSC3=NC2=O)ccc1OCC(=O)O,0,0,0,0,0,0,-,-
CN(c1ccccc1)S(=O)(=O)c1ccc(NC(=O)c2nc(S(C)(=O)=O)ncc2Cl)cc1,61,94,90,97,0,0,111,85
Cc1cc(O)ccc1NC(=S)NC(=O)c1cncc(Br)c1,43,51,0,70,0,0,82,48
CC(C)c1ccc(O)c(NC(=S)NC(=O)c2cccnc2)c1,59,60,0,69,0,0,84,67
